This is a sample that favours compounds with a hit; in the whole collection about 4.1% have one here.
ATG4B inhibitor: ATG4B (human) cysteine protease inhibition. ATG4B cleavage of LC3-PLA2, NBD-HPC fluorescence, 1 h. inhibition, % at 8.33 µM. 340,000 tested, 0.51% active; in the data active = inhibition above about 40%
Target sequence (Q9Y4P1 whole entry, looked up): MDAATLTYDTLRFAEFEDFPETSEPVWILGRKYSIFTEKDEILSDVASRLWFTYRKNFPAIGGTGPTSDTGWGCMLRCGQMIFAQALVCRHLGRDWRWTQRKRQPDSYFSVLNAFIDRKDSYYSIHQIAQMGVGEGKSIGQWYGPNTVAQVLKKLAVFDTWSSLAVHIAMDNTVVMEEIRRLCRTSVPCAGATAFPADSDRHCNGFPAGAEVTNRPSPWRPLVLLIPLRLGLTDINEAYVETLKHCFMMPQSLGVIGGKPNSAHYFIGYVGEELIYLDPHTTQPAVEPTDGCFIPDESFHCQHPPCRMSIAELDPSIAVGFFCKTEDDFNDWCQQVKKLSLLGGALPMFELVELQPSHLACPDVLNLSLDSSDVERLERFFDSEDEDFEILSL
MC4R antag cAMP: antagonists of human melanocortin 4 receptor (MC4R); 360,000 tested, 0.48% active; MC4R-expressing cells, MTII-stimulated cAMP, LANCE TR-FRET; inhibition, % at 6.5 µM;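 active = inhibition above its plate's cutoff, the mean of tested wells on that plate plus 3 SD, cut at about 29% in these data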;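 note: 0% = Melanotan II alone and 100% = Melanotan II plus saturating MCL0020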
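Assay system: U2OS cells stably expressing human melanocortin 4 receptor (MC4R) / Dosing: 6.5 µM / Timing: compound 30 min, challenge 1 h, detection 1 h / Measured by: Eu-cAMP/anti-cAMP TR-FRET, emission 671 nm / Replicates: singlicate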
SMARCA2 activ: SMARCA2 function activation, primary screen; MG213 cells, MMTV-luciferase reporter, dexamethasone, overnight; activation, % at 9.1 µM; 370,000 tested, 1% active; AID 652017; in the data active = activation above about 7.8%;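 note: 0% = vehicle wells and 100% = reference activator wells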
MPTP inh: permeability transition pore inhibition; isolated mouse mitochondria, Ca2+ swelling absorbance, 30 min; inhibition, % at 10 µM; 360,000 tested, 1.4% active; AID 602449;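 active = inhibition of 50% or more, scaled per plate between neutral and stimulator controls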;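 note: 0% = DMSO wells given calcium and 100% = 1 mM EGTA wells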
MC4R barr agon: agonists of human melanocortin 4 receptor (MC4R) beta-arrestin; U2OS MC4R beta-arrestin complementation, luminescence; percent of melanotan II response, DMSO zero; activation, % at 8.9 µM; 360,000 tested, 0.98% active;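 active = activation above a per-plate cutoff, the mean activation of sample wells on that plate plus 3 SD, cut at about 8% in these data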
ATG4B confirm: ATG4B (human) inhibition, single-dose confirmed. AID 504757. 320 tested, 92% active. inhibition, % at 8.33 µM. ATG4B protease fluorescent substrate cleavage assay. shares compounds with ATG4B inhibitor; in the data active = inhibition above about 39%
PLA2 counter: counter-screen for ATG4B inhibitors: human phospholipase A2; shares compounds with ATG4B inhibitor; purified PLA2, NBD-C6-HPC fluorescence, 45 min; inhibition, % at 8.33 µM; 1,600 tested, 66% active; AID 588402; in the data active = inhibition above about 50%
Target sequence (P04054 whole entry, looked up): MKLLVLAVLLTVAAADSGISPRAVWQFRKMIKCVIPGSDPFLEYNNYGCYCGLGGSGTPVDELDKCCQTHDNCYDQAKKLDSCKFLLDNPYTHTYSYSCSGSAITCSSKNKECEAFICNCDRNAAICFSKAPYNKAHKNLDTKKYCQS
* = called active by the depositor; . = not tested or not shown.

SMILES	ATG4B inhibitor	MC4R antag cAMP	SMARCA2 activ	MPTP inh	MC4R barr agon	PLA2 counter	others
O=C(Nc1cccc([N+](=O)[O-])c1)c1ccncc1	3	13	-4	-2	1	.
O=C1C2CC=CCC2C(=O)N1c1ccc(NCCc2ccc(Cl)cc2)c([N+](=O)[O-])c1 (stereo not given)	-6	-5	1	4	-3	.
O=C(COc1ccccc1[N+](=O)[O-])Nc1ccccc1N1CCCCC1	43*	-2	.	0	2	74*
COc1ccc(C(C)=O)cc1CN(C)C	-3	8	-3	-1	-1	.
Cc1ccc(C(=O)Nc2ncc(Cc3ccc(F)cc3)s2)o1	57*	2	7.9*	-2	-2	64*
CN(CC(=O)Nc1ccccc1-c1ccccc1)Cc1ccccc1Cl	55*	18	-1	7	0	52*
COC(=O)C1=C(C)N(Cc2ccc(C(F)(F)F)cc2)C(=NCc2ccccc2C(F)(F)F)NC1c1ccc(Cl)cc1 (stereo not given)	.	.	0	.	.	.
CCOc1ccc(C2=CS/C(=C(\C#N)c3nnc4n3CCCCC4)N2CC)cc1	48*	21	2	0	-1	42	ATG4B confirm=72*
CCOC(=O)[C@@]12CCC3=C1N(CCC3)C(=O)[C@H](CC(=O)NCc1cccs1)C2	.	.	-1	.	.	.
Cc1cc(C(=O)N/N=C/c2ccc(-c3cccc(Cl)c3Cl)o2)n[nH]1	50*	-2	-1	7	0	21
Cc1cccc(C(=O)c2cnc3ccccc3c2-c2ccccc2)c1	57*	2	-2	3	-1	59*
COc1ccc(-n2c(SCC(=O)Nc3cc(C)c(NC(=O)c4ccccc4)cc3OC)nnc2-c2ccccc2F)cc1	.	.	-2	.	.	.
CN(c1ccccc1)C1CCCCC1NS(=O)(=O)c1ccc(Cl)cc1 (stereo not given)	57*	15	-6	16	2	64*
CC(/C=C1\SC(=S)N(NS(=O)(=O)c2ccccc2)C1=O)=C\c1ccccc1	49*	13	-2	37	5	47	ATG4B confirm=59*
CC1CCN(C2=C(NS(=O)(=O)c3ccccc3)C(=O)c3ccccc3C2=O)CC1	46*	4	7.8*	4	-1	65*
CC1(C)CC(=O)C=C(c2ccc(COC(=O)c3ccc(Br)cc3)cc2)C1=O	.	.	-2	.	.	.
N#Cc1c(N2CCN(C(=O)c3ccccc3)CC2)nc(-c2ccccc2)c2c1CCCC2	1	15	-1	3	-1	.
O=C(c1ccco1)N1CCN(c2nc(C3CC3)nc3sc4c(c23)CCCC4)CC1	93*	19	.	-1	1	91*
COc1cc(C=NNc2ccccc2)ccc1OC(=O)c1ccccc1	.	-1	-1	-1	2	.
Cc1oc(=O)c(NC(=O)c2ccccc2)cc1C(N)=O	-3	6	3	-2	-1	.
Cc1cc(C)cc(N2C(=O)CN(Cc3ccccc3)C2=S)c1	70*	7	-1	0	0	75*
N#Cc1c(-c2ccccc2)nc(SCC(=O)N2c3ccccc3Sc3ccccc32)[nH]c1=O	57*	2	-2	33	1	59*
O=C(O)c1cc(O)c2c(c1)[C@@H]([C@H]1c3cc(C(=O)O)cc(O)c3C(=O)c3c(O[C@@H]4O[C@H](CO)[C@@H](O)[C@H](O)[C@H]4O)cccc31)c1cccc(O[C@@H]3O[C@H](CO)[C@@H](O)[C@H](O)[C@H]3O)c1C2=O	47*	.	.	.	.	-12
CCc1nnc(NS(=O)(=O)c2ccc(N/C=C\C(=O)c3ccc4ccccc4c3)cc2)s1	50*	21	2	10	3	11	ATG4B confirm=59*
CC(C)CN1C(=O)C[C@@]2(C(=O)N(C)c3ccc(NS(=O)(=O)C4CCCCC4)cc32)C1c1ccccc1 (stereo not given in full)	.	.	-2	.	.	.
SMILES	ATG4B inhibitor	MC4R antag cAMP	SMARCA2 activ	MPTP inh	MC4R barr agon	PLA2 counter	others
O=C(COCc1ccncc1)N1CCN(c2ccc(F)cc2Cl)CC1	.	.	-6	.	.	.
COc1ccc(CNCC(O)(c2ccccc2)c2ccccc2)cc1	6	6	-3	2	0	.
Cc1cccc(-c2cccc3c4c([nH]c23)[C@@H]2C[C@H](N(C)C(=O)Nc3ccccc3)[C@H]([C@H](C)O)CN2CC4)c1	.	.	5	.	.	.
O=C(O)c1cccc(N/N=C/c2sc(N3CCOCC3)nc2-c2ccccc2)c1	14	-2	5	-1	1	.
CC(C)c1ccc2nc3sc(C(=O)N4CCc5ccccc5C4)c(N)c3cc2c1	52*	5	1	2	-1	48	ATG4B confirm=54*
N/C(=N\OC(=O)c1cc(Cl)ccc1Cl)c1ccccn1	-14	1	5	3	-1	.
CCCCN1C(=O)C2Cc3c([nH]c4ccccc34)CN2C1=S (stereo not given)	45*	12	-3	8	2	80*
O=C1C2C3C=CC(C3)C2C(=O)N1/N=C/c1cn(Cc2ccccc2)c2ccccc12 (stereo not given)	48*	17	-1	3	-1	57*
CN1CCN(c2ccc3c(c2)Oc2ccccc2CN(Cc2cn(Cc4cccc(C(F)(F)F)c4)nn2)S3(=O)=O)CC1	.	.	-5	.	.	.
COc1cc2c(cc1NC(=O)CSc1ccccc1)oc1ccccc12	-5	6	1	1	-2	.
O=C(CSCc1c(F)cccc1Cl)NNC(=S)NC1CCCCC1	66*	20	-1	3	-1	63*
Cc1ccnc2nc(C(=O)Nc3nnc(CC(C)C)s3)nn12	-4	6	2	-2	-2	.
O=C(COC(=O)c1ccc(Cl)c([N+](=O)[O-])c1)NC1CCCC1	0	25	0	0	-2	.
CCOc1ccc(C2=NNC(c3cccs3)=Nc3ccc(OC)cc32)cc1	59*	-6	1	-1	0	73*
O=C1c2ccccc2N2C(=O)c3ccccc3[C@H]2N1c1ccccc1	55*	3	1	-3	1	61*
Cc1ccc(-n2c(SCC(=O)Nc3ccc(S(=O)(=O)Nc4nccs4)cc3)nnc2-c2cccs2)cc1	.	.	-1	.	.	.
O=S(=O)(Nc1ncnc2sc3c(c12)CCC3)c1ccc2ccccc2c1	41*	3	-1	0	0	56*
COc1ccccc1NS(=O)(=O)c1cccc(-n2c(O)c(C=Nc3ccccc3C(=O)O)c3ccccc3c2=O)c1	51*	25	-1	3	2	74*
COc1ccc(-n2c(SC(CN3CCCCC3)CN3CCCC3=O)nc3ccccc3c2=O)cc1 (stereo not given)	63*	-1	-1	-1	-2	67*
C=CCNc1cccc2c1S(=O)(=O)N[C@@H](CC(C)C)CO2	.	.	1	.	.	.

Bioassay records (PubChem BioAssay)
